KCNK3 block: human KCNK3 channel inhibitors, primary screen, CHO cells, FluxOR thallium flux, B-score; hit rate 0.84% among 340,000; FluxOR fluorescence; hits give low values; B-score at 10 µM; AID 602410, 2012;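 active = B-score under library mean minus 4 SD, starting fluorescence ratio at most library mean plus 5 SD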;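 note: more negative B-score means stronger inhibition of thallium flux through KCNK3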
Kir21 block: inhibitors of mouse Kir2.1 inward-rectifier potassium channel. Inward rectifier potassium channel 2 (Mus musculus), P35561. HEK293-Kir2.1, FluxOR thallium flux fluorescence; hits give low values. B-score at 10 µM. hit rate 0.85% among 310,000. AID 1672, 2009;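 active = fluorescence ratio B-score at or below minus 3 SD of library scores, with starting-brightness B-score within 2 SD, cut at about -4.2 in these data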;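 note: channel flux triggered by added potassium and thallium sulfate stimulus; B-score of peak minus minimum fluorescence over baseline after thallium stimulus; more negative B-score means stronger Kir2.1 block with less thallium influx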
Target sequence (P35561 whole entry, looked up): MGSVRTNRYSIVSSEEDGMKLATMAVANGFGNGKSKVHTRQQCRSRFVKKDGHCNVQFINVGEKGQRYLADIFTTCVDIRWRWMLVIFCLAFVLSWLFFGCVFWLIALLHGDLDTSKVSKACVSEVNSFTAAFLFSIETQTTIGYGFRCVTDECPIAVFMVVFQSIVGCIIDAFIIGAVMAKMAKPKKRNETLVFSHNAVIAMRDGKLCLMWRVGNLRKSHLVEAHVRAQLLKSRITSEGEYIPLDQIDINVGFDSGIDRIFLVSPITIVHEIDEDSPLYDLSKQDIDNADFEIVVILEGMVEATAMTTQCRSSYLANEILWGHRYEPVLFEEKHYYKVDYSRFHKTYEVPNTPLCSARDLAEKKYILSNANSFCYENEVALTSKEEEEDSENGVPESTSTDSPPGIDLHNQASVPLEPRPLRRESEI
KCNQ1 inh: inhibitors of human KCNQ1 channel, primary screen, cell-based, thallium flux, high-throughput. Potassium voltage-gated channel subfamily KQT member 1 (Homo sapiens), P51787. CHO-K1 KCNQ1, FluxOR thallium flux fluorescence; hits give high values. B-score at 10 µM. hit rate 1.3% among 310,000;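 active = compounds whose thallium flux B-score, printed positive for inhibition, exceeds three library SD while starting fluorescence stays within three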;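 note: channel opened by potassium depolarization with thallium stimulus after 20 min compound exposure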
KCNQ1 act: potentiators or activators of KCNQ1 channel, primary screen, cell-based, thallium flux, high-throughput; Potassium voltage-gated channel subfamily KQT member 1 (Homo sapiens), P51787; CHO-K1 KCNQ1, thallium flux FluxOR fluorescence; hits give high values; B-score at 10 µM; hit rate 0.35% among 310,000;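 active = fluorescence ratio B-score, a plate-corrected score, at least three library SD, with initial intensity B-score within 5 SD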
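Material: CHO-K1 cells stably expressing KCNQ1. Medium: assay buffer for compound exposure, DMSO matched across wells. Reagent: K+/Tl+ depolarizing stimulus. Compound dosing: single-concentration screen. Times: 37 °C overnight plating, 90-min dark dye load, 20-min compound pretreatment. Technique: FluxOR Tl+ flux fluorescence.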
hERG rescue: hERG rescue from dofetilide block, primary screen, cell-based, CHO-hERG, FluxOR thallium flux, dofetilide IC70. Voltage-gated inwardly rectifying potassium channel KCNH2 (Homo sapiens), Q12809. dofetilide IC70 present. activation (rescue from dofetilide block), less the hit threshold, % at 10 µM. hit rate 0.51% among 310,000. AID 1511, 2009;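 active = activation above the mean of controls blocked by dofetilide plus 5 SD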;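 note: thallium influx through hERG after potassium depolarization seen as dye fluorescence rise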
KCNK9 inh: KCNK9 potassium channel inhibitors, primary screen, HEK293 cells, thallium flux; Potassium channel subfamily K member 9 (Homo sapiens), Q9NPC2; B-score at 10 µM; AID 488922, 2010; FluxOR thallium flux fluorescence; hits give low values; hit rate 1.2% among 310,000;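 active = ratio B-score over 3 SD below the library mean, with starting fluorescence within 5 SD of its mean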;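 note: negative B-score means less thallium flux so channel inhibition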
KCNQ1 block val: KCNQ1 potassium channel inhibitors, confirmation, cell-based, Tl flux, duplicate; hit rate 93% among 1,600; shares compounds with KCNQ1 inh; inhibition, % at 10 µM; KCNQ1 cell line, FluxOR thallium flux fluorescence; AID 588353, 2011;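 active = primary screen active, with duplicate mean exceeding buffer control mean plus 3 SD of buffer wells, cut at about 28% in these data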
CHO KCNQ1 ctr: thallium flux effects in parental CHO cells, counter-screen for KCNQ1 inhibitor project, cell-based, Tl flux; shares compounds with KCNQ1 inh; parental CHO-K1, FluxOR thallium flux fluorescence ratio; hits give low values; zero means no signal rise above baseline; fluorescence ratio (Tl flux) at 10 µM; hit rate 21% among 1,600;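 active = mean of duplicate thallium-flux fluorescence ratios in parental host cells more than 5 SD below the buffer control mean, cut at about 0.38 in these data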;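 note: ratio is peak minus minimum fluorescence divided by baseline fluorescence; actives read low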
KCNQ1 ephys val: KCNQ1 channel inhibitors, confirmation, orthogonal assay, cell-based, automated electrophysiology; shares compounds with KCNQ1 inh; hit rate 20% among 490; KCNQ1-CHO cells, automated patch clamp current; calls only at 10 µM;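 active = KCNQ1 current drop exceeding 3 SD of negative control wells, seen in both duplicate runs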;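 note: steady state current during a 2 s step from -80 to +40 mV; negative values mean current inhibition and positive values mean potentiation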
KCNQ2 inh: KCNQ2 channel inhibition, selectivity assay for KCNQ1 inhibitor project, cell-based. shares compounds with KCNQ1 inh. KCNQ2 cells, FluxOR thallium flux fluorescence. inhibition, % at 10 µM. hit rate 71% among 1,600;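 active = mean percent inhibition of the KCNQ2 thallium signal more than 5 SD above the buffer-only control wells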;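 note: KCNQ2 expressed in CHO cells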
KCNQ1 KCNE1 spec: KCNQ1/KCNE1 channel inhibition, selectivity assay for KCNQ1 inhibitor project, CHO-K1 cells, thallium flux, FluxOR; shares compounds with KCNQ1 inh; FluxOR thallium flux fluorescence; inhibition, % at 10 µM; hit rate 77% among 1,600; AID 652147, 2013;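 active = mean percent inhibition of duplicate wells above the buffer-only control mean plus 3 SD of those controls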
Hits are given with their value; . = inactive; / = not tested or not shown; + = active, no number. Sampled rows, rich in hits. Any-hit rate of the full collection: about 3.7%.

SMILES	KCNK3 block	Kir21 block	KCNQ1 inh	KCNQ1 act	hERG rescue	KCNK9 inh	KCNQ1 block val	CHO KCNQ1 ctr	KCNQ2 inh	KCNQ1 KCNE1 spec	others
COc1cccc(C(=O)Nc2cc(OC)ccc2NC(=O)c2ccco2)c1	.	.	.	.	.	.	/	/	/	/
CSc1cccc(NC(=S)Nc2ccc(F)cc2)c1	.	.	.	.	.	.	/	/	/	/
O=C(CC1C[C@H](C(=O)N2CCCCC2)[C@@]2(CCc3ccccc3)c3[nH]c4ccccc4c3CCN2C1=O)NCCCn1ccnc1 (some centres undefined)	.	/	/	/	/	/	/	/	/	/
O=C(C1COc2ccccc2O1)N1CCN(Cc2ccc(Br)cc2F)CC1 (centres undefined)	.	.	8	.	.	.	60	.	108%	80%
Cc1nn(Cc2ccccc2)c(Cl)c1/C=C1\NC(=S)NC1=O	.	.	.	.	.	.	/	/	/	/
Cc1ccc(NC(=S)Nc2ccc(Br)cc2)cc1	.	.	7	.	.	.	48	.	.	.
COc1ccc(CC(=O)Nc2cccc(-c3nnc(-c4cccc(C)c4)o3)c2)cc1OC	.	.	10	.	.	.	144.0	0.32	131.7%	97.5%
COc1ccc(N=C2SC(CC(=O)Nc3cccc(Cl)c3)C(=O)N2Cc2ccco2)cc1 (centres undefined)	.	.	12	.	.	.	92.5	.	93.3%	136.5%	KCNQ1 ephys val=.
CCN(C(=O)COC(=O)c1oc2ccc(OC)cc2c1C)C1CCS(=O)(=O)C1 (centres undefined)	.	/	/	/	/	/	/	/	/	/
O=C(Nc1ccccc1)Nc1cccc(Cl)c1	.	.	13	.	.	.	86.0	.	72.3%	.
O=P1(NC2CCCCC2)OCC2(CO1)COP(=O)(NC1CCCCC1)OC2 (centres undefined)	.	/	/	/	/	/	/	/	/	/
N#CC1=C2SCN(c3ccccc3)CN2C(=O)CC1c1cccs1 (centres undefined)	.	.	.	.	.	.	/	/	/	/
CCOC(=O)Cc1c(Sc2ccccc2)c2ccccc2n1C	.	.	7	.	.	-8	94	.	88%	114%	KCNQ1 ephys val=.
CCCCN(C)CCNC(=O)Cn1ncc2c(=O)oc3ccc(C)cc3c21	.	.	.	.	.	.	/	/	/	/
O=C(c1ccco1)N1CCc2[nH]nc(-c3ccc(Cl)cc3)c2C1	.	.	.	.	.	.	/	/	/	/
O=C(c1cc(-c2cccs2)nn1-c1ccccc1)N1CCN(S(=O)(=O)c2ccccc2)CC1	.	.	7	.	.	.	60	.	91%	100%
CC1(C)Cc2c(cnn2-c2ccc(F)cc2)C(NC(=O)c2ccoc2)C1 (centres undefined)	.	.	7	.	.	.	72	.	.	93%
CCCn1c(CN2CCN(c3cccc(Cl)c3)CC2)nc2c1c(=O)n(C)c(=O)n2C	.	.	7	.	.	.	80.0	.	127.3%	35.5%
Cc1cc(N2CCCC2)ccc1NC(=O)COc1cccc(C(F)(F)F)c1	.	.	.	.	.	.	/	/	/	/
Cc1ccc(C(=O)Nn2c(N)c(S(=O)(=O)c3ccc(C)cc3)c3nc4ccccc4nc32)cc1	.	.	.	.	.	.	/	/	/	/
O=C(Nc1ccc(N2CCN(C(=O)c3ccco3)CC2)c(Cl)c1)c1cc2ccccc2o1	.	.	6	.	.	.	78.5	.	108.3%	142.0%
CC(C)(C)C(=O)COC(=O)c1cc(-c2ccncc2)nc2ccccc12	.	.	7	.	.	.	52	.	92%	48%
CC1(C)CC(=O)C2=C(C1)Nc1ccccc1NC2	.	.	7	.	.	.	.	.	.	.
Cc1[nH]c2ccccc2c1C(=O)COc1ccccc1	.	.	7	.	.	.	.	.	63%	40%
CC1CCCCN1S(=O)(=O)c1ccccc1[N+](=O)[O-] (centres undefined)	.	.	.	.	.	.	/	/	/	/
SMILES	KCNK3 block	Kir21 block	KCNQ1 inh	KCNQ1 act	hERG rescue	KCNK9 inh	KCNQ1 block val	CHO KCNQ1 ctr	KCNQ2 inh	KCNQ1 KCNE1 spec	others
Cc1cnc(C(=O)OCC(=O)Nc2cc(S(=O)(=O)N3CCOCC3)ccc2Cl)cn1	.	/	/	/	/	/	/	/	/	/
COc1ccc(C(F)(F)F)cc1N/C=C\c1nnnn1-c1ccccc1	.	.	9	.	.	.	98	.	64%	79%	KCNQ1 ephys val=.
CCOc1ccc(-c2c(C(=O)N/N=C(\C)c3ccco3)nnn2-c2nonc2N)cc1	.	.	.	.	.	.	/	/	/	/
O=C(/C=C/c1ccc2c(c1)OCO2)N1CCN(c2n[nH]c(=O)[nH]c2=O)CC1	.	.	.	.	.	.	/	/	/	/
CCOc1cc(/C=N/NC(=O)c2ccccc2OCc2ccc(F)cc2)ccc1O	.	/	/	/	/	/	/	/	/	/
Cc1cnc(C(=O)OCc2csc(CC(=O)Nc3ccccc3C)n2)cn1	.	.	.	.	.	.	/	/	/	/
CC(C)C[C@H](NC(=O)c1nc[nH]c1C(=O)NCc1ccc(CNC(=O)OC(C)(C)C)cc1)C(=O)OCc1ccccc1	.	.	.	.	.	.	/	/	/	/
COc1cc2ncc(S(=O)(=O)c3ccccc3)c(N3CCCC(C)C3)c2cc1OC (centres undefined)	.	.	11	.	.	.	151.5	0.276	164.0%	+
CN(C)c1ccc(N=Nc2ccccc2C(=O)OCC(=O)N(C)c2ccccc2)cc1	.	.	8	.	.	.	99	.	93%	121%	KCNQ1 ephys val=.
CCN(CC)CC(=O)Nc1sc(C)cc1C(=O)c1ccc(C)cc1	.	.	7	.	.	.	117.5	.	90.7%	153.5%	KCNQ1 ephys val=.
COc1ccc(Nc2nc(N3CCCC3)nc3ccccc23)c(OC)c1	.	.	7	.	.	.	112	.	81%	137%
S=C(Nc1ccccc1)Nc1cccc(Br)c1	.	.	8	.	.	.	60	.	.	60%
CCn1c(C(=O)Nc2ccsc2C(=O)OC)cc2sc(Cl)cc21	.	.	.	.	.	.	/	/	/	/

High-throughput results as filed in PubChem.
